STAT3 blocker: STAT3 signaling inhibition. U3A cells, IL-6 STAT3-luciferase reporter, luminescence; host cell line lacks STAT1. inhibition, % at 5.5 µM. 190,000 compounds, 0.89% hits. AID 862;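 active means inhibition above the mean inhibition across all screened compounds plus 3 SD, cut at about 44% in these data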;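 further: 0% = DMSO only wells and 100% = 100 µM nifuroxazide control wells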
STAT1 inh: inhibitors of IFN-gamma induced STAT1 signaling. NIH 3T3 STAT1-luciferase reporter, luminescence. inhibition, % at 5.5 µM. 200,000 compounds, 0.35% hits. AID 920;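 active means inhibition above a set limit, the mean inhibition across all tested compounds plus 3 SD, cut at about 34% in these data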;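 further: 0% = IFN-gamma with DMSO and 100% = IFN-gamma with 300 µM nifuroxazide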
NF-kB expr up: raises NF-kB expression in human neuronal cells; NF-kB reporter expression; active compounds read high; fold change at 12.5 µM; 190,000 compounds, 1.6% hits; AID 1239; in the data active means fold change above about 3.3
APP 5'UTR act: APP 5'UTR luciferase reporter activation; SH-SY5Y APP 5'UTR luciferase reporter, luminescence; zero percent = DMSO vehicle wells; 190,000 compounds, 1% hits; activation, % at 2 µM; AID 1276;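 active means activation above a set limit, based on mean plus 3 SD of controls, cut at about 140% in these data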
STAT3 act: increases IL-6 driven STAT3 reporter signal | 190,000 compounds, 0.91% hits | U3A cells, IL-6 STAT3-luciferase reporter, luminescence; 100% = signal with IL-6 EC80 alone | AID 871 | activation (% of control), % at 5.6 µM;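 active means activation above the screen-wide mean of compound activation plus 3 SD, cut at about 130% in these data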;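 further: 0% = background luminescence of wells with medium and substrate only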
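Material: human U3A cells carrying STAT3-luciferase construct. Measured by: reporter luminescence signal. Timing: compound 1 h, then IL-6 6 h at 37 °C.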
STAT1 act: STAT1 signaling activation; AID 932; 200,000 compounds, 2.6% hits; NIH 3T3 STAT1-luciferase reporter, IFN-gamma, luminescence; 100% = IFN-gamma alone, no compound; activation (% of control), % at 5.5 µM;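 active means activation above the screen-wide mean activation plus 3 SD, cut at about 130% in these data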;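 further: raw ratio to IFN-gamma control signal so 100% means no change and 0% no light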
An asterisk follows results filed as active; nt = no result given. Hits are enriched below; roughly 4.9% of the tested compounds scored in any of these assays.

SMILES	STAT3 blocker	STAT1 inh	NF-kB expr up	APP 5'UTR act	STAT3 act	STAT1 act
O=[N+]([O-])c1cc(O)c2ncccc2c1	-27	5	5.8*	-29	128	97
CC(C)=CC(=O)Nc1nnc(C(C)C)s1	8	-49	2.7	100	97	145*
OC1(c2cccc(C(F)(F)F)c2)CCN(c2ccc(-c3ccccc3)nn2)CC1	-18	-45	1.6	-9	118	141*
CC(C)(C)n1ncc2c(=O)n(CC(=O)NCc3ccccc3Cl)cnc21	2	-50	3.2	193*	101	145*
Cc1c2c(nc3ccccc13)CCC(C)C2 (stereo not drawn)	14	-18	1.3	18	88	117
COc1ccc(-c2cn[nH]c2N)cc1	-2	3	1.1	3	102	96
O=C(Nc1ccc(N2CCOCC2)c([N+](=O)[O-])c1)c1ccco1	0	-38	1.8	30	104	132*
COc1ccc(OCC(=O)Nc2cc(OC)cc(OC)c2)cc1	2	-6	1.3	-3	104	106
COc1ccc(C(=O)Nc2cc3c(oc2=O)CCCC3=O)cc1	14	-42	1.2	10	91	138*
CC1CN(c2nnc(NC(=O)c3ccccc3)s2)CC(C)O1 (stereo not drawn)	21	-15	1.5	12	86	116
CNS(=O)(=O)c1ccc2c(c1)oc(=O)c1cc(S(=O)(=O)NC)ccc12	7	-8	1	9	96	107
Cc1cnc(C(=O)Nc2nnc(C(C)C)s2)cn1	0	-34	1.8	36	106	131*
O=C(CCc1nc2ccccc2[nH]1)Nc1ccccc1F	nt	-1	1.2	-8	nt	100
COc1ccc(/C(N)=N/OC(=O)Cc2cccs2)cc1OC	6	-12	2	20	98	111
Cc1cc(=O)oc2cc(OCC(=O)N3CCCC(C)C3)ccc12 (stereo not drawn)	7	2	0.64	7	100	98
Cc1ccc2nc(Cc3ccc(N)cc3)[nH]c2c1	-2	-35	1.5	160*	112	131*
Cn1c(-c2ccc(Br)o2)nc2cc(Br)ccc21	-4	-42	5.3*	nt	109	138*
COc1ccccc1Nc1ncnc2c1cnn2-c1cccc(C)c1	12	-22	1.9	12	96	121
O=C(N/N=C\c1cccc(OC(=O)c2ccco2)c1)c1ccc2c(c1)OCO2	43	-21	5.1*	83	64	118
CC(=O)c1ccc(Nc2ccc(-c3ccccc3F)nn2)cc1	19	-47	6.9*	146*	85	142*
Cc1cc(/C=N/NC(=O)c2ccccc2F)c(C)n1-c1ccccc1	31	-34	3.1	96	77	131*
CCN(Cc1ccncc1)Cc1c(O)ccc2cc(Br)ccc12	-7	-2	0.99	18	107	101
O=C(/C=C/c1ccc(Cl)c(Cl)c1)NC1=NCCS1	4	-37	1.6	25	101	134*
CCOc1ccc(NC(=O)c2nccnc2CO)cc1	29	-48	3.2	61	78	144*
CC1=NN(c2ccccc2)C(=O)C1N=Nc1ccc(N)cc1 (stereo not drawn)	8	2	0.64	-25	97	98
SMILES	STAT3 blocker	STAT1 inh	NF-kB expr up	APP 5'UTR act	STAT3 act	STAT1 act
N/C(=N\OC(=O)c1ccccc1)c1ccncc1	9	-18	1.1	38	98	115
COc1ccccc1NC(=S)N1CCC(C(=O)c2ccc(F)cc2)CC1	9	1	0.81	-11	100	98
S=C(c1ccc(-c2ccc(Cl)cc2Cl)o1)N1CCCCC1	-15	-48	3.9*	46	118	144*
CN1CCN(c2ccc(C(=O)c3ccc(F)cc3)cc2)CC1	-5	-39	2.7	75	112	136*
O=C(O)c1ccc(NC(=S)NC(=O)c2cccc(COc3ccccc3)c2)cc1	7	0	0.96	4	98	98
Cc1cc(C(=O)Nc2nc(-c3ccccn3)cs2)ccc1[N+](=O)[O-]	2	4	1.4	-9	100	96
Cn1c(CC(=O)Nc2ccccc2)c(Sc2ccccc2)c2ccccc21	-36	1	0.87	-1	135*	99
COc1cccc(-c2nc3sc4c(c3c(=O)[nH]2)CCCCC4)c1	-6	-11	1.8	184*	106	110
CC1CC(C)CN(C(=O)c2cc3cc(Br)cc(Br)c3o2)C1 (stereo not drawn)	25	-12	2.3	37	84	111
CCN(CC)S(=O)(=O)c1cccc(NC(=O)c2cc(=O)[nH]c3ccccc23)c1	-3	-1	0.85	3	99	100
O=C(c1cccc(F)c1)N1CCN(Cc2c[nH]c3ccccc23)CC1	-81	7	1.2	10	168*	93
NC(=O)c1cccnc1Nc1cccc([N+](=O)[O-])c1	-10	-39	2.5	88	112	134*
COCCNC(=O)c1cc(S(=O)(=O)N2CCOCC2)ccc1SCc1cccc(OC)c1OC	8	3	1.1	12	103	97
COc1ccc(S(=O)(=O)N2CCOC2CNC(=O)C(=O)NCCc2c[nH]c3ccccc23)cc1C (stereo not drawn)	4	-6	0.27	-26	97	106
O=C(O)C(=O)/C(=C\c1ccc(Cl)cc1)c1ccc2ccccc2n1	-45	-34	1.1	86	147*	130*
COc1ccccc1NS(=O)(=O)c1cccc(C(=O)OCC(=O)Nc2cc(C)on2)c1	2	2	0.87	-11	102	98
Cc1cccc(/C(N)=N/OC(=O)c2cccnc2)c1	18	-37	2.6	149*	87	133*
CCc1ccc2nc(N3C(=O)C(O)=C(C(=O)c4ccco4)C3c3cccs3)sc2c1 (stereo not drawn)	13	-15	2.6	158*	92	113
N#Cc1c(NCCCO)nc(NCc2ccccc2)c2c1CCN(Cc1ccccc1)C2	2	-1	3.3*	8	102	101
CCN(CC)c1ccc(/C=N\NC(N)=O)cc1	16	-4	1.2	31	90	104
CC(=O)Nc1c(C)ccc(CNC(=O)COc2cc(C)ccc2C)c1C	4	6	1.1	7	104	95
O=C(COc1ccc(NS(=O)(=O)c2ccc(F)cc2)cc1)N1CCOCC1	11	-1	1.1	-2	91	102
CCn1c(C)c(C(C)=O)c(N2CCN(C(=O)c3ccco3)CC2)nc1=S	-2	-2	0.99	17	105	102
ClC(Cl)(c1nnnn1-c1ccccc1)c1nnnn1-c1ccccc1	1	5	2	-44	97	95
O=C(Nc1cc2c(oc1=O)CCCC2=O)c1cccc(Cl)c1	18	-11	1.3	1	94	110
Clc1ccc(-n2nnc(-c3cccnc3Cl)n2)cc1Cl	nt	-36	2.5	164*	nt	135*
Clc1ccc(CN=C2Nc3ccccc3CS2)cc1	-4	-29	4.8*	115	108	126
CNc1nc(-c2ccccc2)cc(C)c1S(C)(=O)=O	9	-20	1.4	23	100	119
CCCC(=O)NCCc1nc2cc([N+](=O)[O-])ccc2n1C	5	4	1.5	-14	95	96

Compound activity: PubChem, several laboratories
